# In article PMC11986672 (RSC Medicinal Chemistry, 2025):
# Counter-ions that a name gives are not always drawn. Like-named read-outs stand apart in the source and are kept apart here.
# Legend:
# [1] = test system: human endometrial cancer (HEC1A) cells; experiment: MTT cytotoxicity assay, HEC1A; format: cell-based; conditions: for IC50: 48 h; for Selectivity ratio: IC50 MAD11 divided by IC50 HEC1A; for times more potent than BH10: HEC1A IC50 compared with BH10
# Summary of the method: (§1)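 HEC1A (5000/well) and MAD11 (2500/well) cells were seeded and held overnight at 37 °C. Test compound was reconstituted in DMSO and serially diluted in medium to final 160, 80, 40, 20, 10, 5, 2.5 and 1.25 μM, in triplicate, with matched DMSO in all wells. After 48 h, MTT was added for 3 h, formazan solubilised (4 mM HCl, 0.1% NP-40, isopropanol) and absorbance read at 590/620 nm. IC50 was taken against vehicle controls; selectivity = MAD11 IC50 / HEC1A IC50.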
# [2] = test system: noncancerous human endometrial stromal (MAD11) cells; experiment: MTT cytotoxicity assay, MAD11; format: cell-based; conditions: MAD11, 48 h, read-out: MAD11 IC50
# Summary of the method: as §1
# [3] = Homo sapiens, HEC-1-A, read-out: HEC1A IC50, MTT cell viability, 48 h, n = 3 biological repeats
# [4] = read-out: HEC1A IC50, MTT cell viability, n = 3 biological repeats
Structure (SMILES),"IC50 [1, 3] [µM]",IC50 [2] [µM],Selectivity ratio [1],times more potent than BH10 [1] [times],"IC50 ([1]; Homo sapiens, HEC-1-A, read-out: HEC1A IC50) [µM]","IC50 [1, 4] [µM]"
"O=C1C=C(NCCN2CCOCC2)C(=O)c2ccccc21 [Compound 5, 2-((2-Morpholinoethyl)amino)naphthalene-1,4-dione]",> 40,> 40,,,,
"O=C1C=C(NCCCN2CCOCC2)C(=O)c2ccccc21 [Compound 6, 2-((3-Morpholinopropyl)amino)-[1,4]-naphthoquinone]",> 40,> 40,,,,
"O=C1C=C(NCCCN2CCCCC2)C(=O)c2ccccc21 [Compound 7, 2-((3-(Piperidin-1-yl)propyl)amino)-[1,4]-naphthoquinone]",17.2,> 40,>2.32,,,
"O=C1C(Br)=C(NCCN2CCOCC2)C(=O)c2ccccc21 [Compound 8, 2-Bromo-3-((2-(4-morpholinyl)ethyl)amino)-[1,4]-naphthoquinone]",9.55,20.5,2.15,,,
"O=C1C(Br)=C(NCCCN2CCOCC2)C(=O)c2ccccc21 [Compound 9, 2-Bromo-3-((3-morpholinopropyl)amino)-[1,4]-naphthoquinone]",4.16,12.1,2.90,,,
"O=C1C(Br)=C(NCCCN2CCCCC2)C(=O)c2ccccc21 [Compound 10, 2-Bromo-3-((3-(piperidin-1-yl)propyl)amino)-[1,4]-naphthoquinone]",1.24,3.27,2.64,,,
"CC1=C(NCCN2CCOCC2)C(=O)c2ccccc2C1=O [Compound 11, 2-Methyl-3-((2-(4-morpholinyl)ethyl)amino)-[1,4]-naphthoquinone]",> 40,> 40,,,,
"CN(C)CCNC1=C(Cl)C(=O)c2ccccc2C1=O [Compound 12, 2-Chloro-3-((2-(dimethylamino)ethyl)amino)-[1,4]-naphthoquinone]",1.57,2.87,1.83,,,
"O=C1C(Cl)=C(NCCN2CCCC2)C(=O)c2ccccc21 [Compound 13, 2-Chloro-3-((2-(1-pyrrolidinyl)ethyl)amino)-[1,4]-naphthoquinone]",1.29,2.38,1.84,~8,,
"O=C1C(Cl)=C(NCCN2CCCCCC2)C(=O)c2ccccc21 [Compound 15, 2-((2-(Azepan-1-yl)ethyl)amino)-3-chloro-[1,4]-naphthoquinone]",1.29,2.38,1.84,~8,,
"O=C1C(Cl)=C(NCCCl)C(=O)c2ccccc21 [Compound 16, 2-Chloro-3-((2-chloroethyl)amino)-[1,4]-naphthoquinone]",,12.1,2.14,,5.65,
"O=C1C(Cl)=C(NCCN2CCN(C3=C(Cl)C(=O)c4ccccc4C3=O)CC2)C(=O)c2ccccc21 [Compound 18, 2-Chloro-3-(4-(2-((3-chloro-1,4-dioxo-1,4-dihydronaphthalen-2-yl)amino)ethyl)piperazin-1-yl)-[1,4]-naphthoquinone]",2.91,3.4,1.17,3.5,,
"O=C1C(Cl)=C(NCCc2c[nH]c3ccccc23)C(=O)c2ccccc21 [Compound 19, 2-((2-(1H-Indol-3-yl)ethyl)amino)-3-chloronaphthalene-1,4-dione]",18.6,40.3,2.24,,,
"O=C1C(Cl)=C(NCCCN2CCOCC2)C(=O)c2ccccc21 [Compound 20, 2-Chloro-3-((3-morpholinopropyl)amino)naphthalene-1,4-dione]",6.41,21.9,3.42,,,
"CN(C)CCCNC1=C(Cl)C(=O)c2ccccc2C1=O [Compound 22, 2-Chloro-3-((3-(dimethylamino)propyl)amino)naphthalene-1,4-dione]",2.36,5.27,2.23,,,
"CCCCNC1=C(Cl)C(=O)c2ccccc2C1=O [Compound 23, 2-(Butylamino)-3-chloro-[1,4]-naphthoquinone]",32,> 40,>1.25,,,
"C#CCNC1=C(Cl)C(=O)c2ccccc2C1=O [Compound 24, 2-Chloro-3-(prop-2-yn-1-ylamino)naphthalene-1,4-dione]",21.9,22.4,1.02,,,
"CCOC(=O)CNC1=C(Cl)C(=O)c2ccccc2C1=O [Compound 25, Ethyl (3-chloro-1,4-dioxo-1,4-dihydronaphthalen-2-yl)glycinate]",20,20.1,1.00,,,
"COC(=O)[C@H](Cc1c[nH]c2ccccc12)NC1=C(Cl)C(=O)c2ccccc2C1=O [Compound 26, Methyl (3-chloro-1,4-dioxo-1,4-dihydronaphthalen-2-yl)-L-tryptophanate]",> 40,> 40,,,,
"COC(=O)[C@H](Cc1ccccc1)NC1=C(Cl)C(=O)c2ccccc2C1=O [Compound 27, Methyl (3-chloro-1,4-dioxo-1,4-dihydronaphthalen-2-yl)-L-phenylalaninate]",> 40,> 40,,,,
"O=C1C(Cl)=C(NCCN2CCNCC2)C(=O)c2ccccc21 [Compound 29, 2-Chloro-3-((2-(1-piperazinyl)ethyl)amino)-[1,4]-naphthoquinone salt]",4.68,11.5,2.45,2.2,,
"COC(=O)[C@H](CCCCN)NC1=C(Cl)C(=O)c2ccccc2C1=O [Compound 30, Methyl (3-chloro-1,4-dioxo-1,4-dihydronaphthalen-2-yl)-L-lysinate]",38,> 40,,,,
"O=C1C(Cl)=C(NCc2cn(-c3ccccc3)nn2)C(=O)c2ccccc21 [Compound 31, 2-Chloro-3-(((1-phenyl-1H-1,2,3-triazol-4-yl)methyl)amino)naphthalene-1,4-dione]",19.5,34,1.74,,,
"O=C(O)c1ccc(-n2cc(CNC3=C(Cl)C(=O)c4ccccc4C3=O)nn2)cc1 [Compound 32, 4-(4-(((3-Chloro-1,4-dioxo-1,4-dihydronaphthalen-2-yl)amino)methyl)-1H-1,2,3-triazol-1-yl)benzoic acid]",> 40,> 40,,,,
"CCOC(=O)c1ccc(-n2cc(CNC3=C(Cl)C(=O)c4ccccc4C3=O)nn2)cc1 [Compound 33, Ethyl 4-(4-(((3-chloro-1,4-dioxo-1,4-dihydronaphthalen-2-yl)amino)methyl)-1H-1,2,3-triazol-1-yl)benzoate]",11.1,21.3,1.92,,,
"CC(=O)NC1=C(NCCCN2CCCCC2)C(=O)c2ccccc2C1=O [Compound 39, N-(1,4-Dioxo-3-((3-(piperidin-1-yl)propyl)amino)-1,4-dihydronaphthalen-2-yl)acetamide]",26,> 40,,,,26
"CCC(=O)NC1=C(NCCCN2CCCCC2)C(=O)c2ccccc2C1=O [Compound 40, N-(1,4-Dioxo-3-((3-(piperidin-1-yl)propyl)amino)-1,4-dihydronaphthalen-2-yl)propionamide]",14,38.2,2.70,,,14.1
